Source: paper PMC6130848 (Circulation. Cardiovascular imaging, 2018)
Residues, ends and D or L forms follow the SMILES beside them. No end group written: not given here. *: point of attachment. DOTA = O=C(O)CN1CCN(CC(=O)O)CCN(CC(=O)*)CCN(CC(=O)O)CC1

What was measured:
[1] = target: T1, tropoelastin (Homo sapiens, UniProt P15502); format: binding
T1 sequence (P15502 27-786): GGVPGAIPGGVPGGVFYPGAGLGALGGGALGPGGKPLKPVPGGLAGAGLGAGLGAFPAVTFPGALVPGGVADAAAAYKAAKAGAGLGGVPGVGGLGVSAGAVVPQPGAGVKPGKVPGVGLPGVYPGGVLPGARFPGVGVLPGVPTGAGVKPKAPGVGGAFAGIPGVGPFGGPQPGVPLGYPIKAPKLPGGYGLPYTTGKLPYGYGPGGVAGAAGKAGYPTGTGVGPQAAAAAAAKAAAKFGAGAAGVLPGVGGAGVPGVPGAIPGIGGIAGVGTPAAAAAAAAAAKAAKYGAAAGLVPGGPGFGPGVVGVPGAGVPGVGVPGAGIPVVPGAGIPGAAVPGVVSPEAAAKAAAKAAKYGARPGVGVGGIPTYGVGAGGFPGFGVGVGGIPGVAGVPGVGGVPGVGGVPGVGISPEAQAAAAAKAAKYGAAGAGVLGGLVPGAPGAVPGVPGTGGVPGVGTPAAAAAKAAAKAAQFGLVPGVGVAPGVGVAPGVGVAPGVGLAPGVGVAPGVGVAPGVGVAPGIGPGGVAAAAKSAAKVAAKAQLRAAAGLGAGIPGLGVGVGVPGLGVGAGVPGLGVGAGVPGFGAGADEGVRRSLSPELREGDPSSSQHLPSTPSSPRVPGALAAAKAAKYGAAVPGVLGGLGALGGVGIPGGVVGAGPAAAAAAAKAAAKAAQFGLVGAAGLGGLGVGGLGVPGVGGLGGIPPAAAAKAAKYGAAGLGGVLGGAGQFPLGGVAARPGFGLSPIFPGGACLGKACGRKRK

[2] = test system: tropoelastin, mature elastin, collagen I, fibronectin, human serum albumin; format: binding; settings: Eu-labelled probes, in vitro
[3] = 20MHz, 37°C; cited from earlier work
[4] = format: in vivo; settings: biodistribution of ^64Cu-labeled probes
[5] = test system: vessel wall tropoelastin of ApoE^-/- mice; settings: feed or water, 40 mg/kg, 2016 h
[6] = test system: vessel wall tropoelastin of ApoE^-/- mice; settings: 2016 h
[7] = test system: diseased vessel sections; design: species or system mouse; settings: 200nM, 24h, 4°C
Procedure, shortened: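 Vessel sections incubated with rhodamine-labelled tropoelastin-binding peptide (200nM solution) for 24h at 4°C, then counterstained for nuclei with Hoechst (1:3000, 15 min, room temperature). Kept shielded from light throughout and mounted in Mowiol medium containing 2.5% DABCO. Read-out by fluorescent microscopy.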

[8] = tissue and species not stated; cited from earlier work

## CC(C)C[C@H](NC(=O)[C@@H]1CCCN1C(=O)[C@H](CO)NC(=O)[C@H](C)NC(=O)[C@H](CCC(=O)O)NC(=O)[C@H](CC(=O)O)NC(=O)[C@H](CCC(N)=O)NC(=O)[C@H](C)NC(=O)[C@H](CO)NC(=O)[C@@H]1CCCN1C(=O)[C@H](CO)NC(=O)CNC(=O)[C@@H](NC(=O)[C@@H](NC(=O)CN1CCN(CC(=O)O)CCN(CC(=O)O)CCN(CC(=O)O)CC1)C(C)C)C(C)C)C(=O)N[C@@H](CO)C(=O)O [(Eu-DOTA)-VVGS] ({DOTA}-VVGSPSAQDEASPLS-OH)
[1]
  binding to tropoelastin: 64±7%
[2]
  selectivity towards tropoelastin compared with collagen I, fibronectin and HSA: high selectivity

## O=C([O-])CN(CCN(CC(=O)[O-])CC(=O)O)CCN(CC(=O)[O-])CC(=O)O.[Gd+3] [Gd-DTPA]
[3]
  relaxivity r1: 4.02 mM⁻¹ s⁻¹

## CC(C)[C@H](NC(=O)[C@H](Cc1c[nH]cn1)NC(=O)[C@H](CC(=O)O)NC(=O)[C@@H]1CCCN1C(=O)[C@H](Cc1ccc(O)cc1)NC(=O)[C@@H](N)CCCCNC(=O)CN1CCN(CC(=O)O)CCN(CC(=O)O)CCN(CC(=O)O)CC1)C(=O)N[C@@H](CCC(N)=O)C(=O)N[C@@H](Cc1ccc(O)cc1)C(=O)N[C@H](C(=O)N[C@@H](Cc1c[nH]cn1)C(=O)N[C@@H](Cc1ccc(O)cc1)C(=O)O)[C@@H](C)O [K(Eu-DOTA)-YPDH] (H-K(DOTA)YPDHVQYTHY-OH)
[1]
  binding to tropoelastin: 84± 4%
[2]
  selectivity towards tropoelastin compared with collagen I, fibronectin and HSA: high selectivity

## CC(C)[C@H](NC(=O)[C@H](Cc1c[nH]cn1)NC(=O)[C@H](CC(=O)O)NC(=O)[C@@H]1CCCN1C(=O)[C@H](Cc1ccc(O)cc1)NC(=O)[C@@H](N)CCCCNC(=O)CN1CCN(CC(=O)O)CCN(CC(=O)O)CCN(CC(=O)O)CC1)C(=O)N[C@@H](CCC(N)=O)C(=O)N[C@@H](Cc1ccc(O)cc1)C(=O)N[C@H](C(=O)N[C@@H](Cc1c[nH]cn1)C(=O)N[C@@H](Cc1ccc(O)cc1)C(=O)O)[C@@H](C)O [K(^64Cu-DOTA)-YPDH, metal not drawn] (H-K(DOTA)YPDHVQYTHY-OH)
[4]
  liver uptake: some liver uptake

## CC[C@H](C)C(=O)O[C@H]1C[C@H](O)C=C2C=C[C@H](C)[C@H](CC[C@@H](O)C[C@@H](O)CC(=O)O)[C@H]21 [statin, pravastatin]
[5]
  % tropoelastin (immunopositive area/vessel wall area): 11.41±0.35%
[6]
  vessel wall tropoelastin concentration (western blotting): 1.17±0.09 mg/gr tissue

## VVGSPSAQDEASPLS
[7]
  fluorescent signal in tropoelastin-rich areas of diseased vessels: fluorescent signal

## {DOTA}-VVGSPSAQDEASPLS [(^64Cu –DOTA)-VVGS]
[8]
  uptake: 7.2 %ID/g
